# In ChEMBL document CHEMBL3112515, “Discovery of novel 6,7-disubstituted-4-phenoxyquinoline derivatives bearing 5-(aminomethylene)pyrimidine-2,4,6-trione moiety as c-Met kinase inhibitors” (Bioorg Med Chem, 2014):
# Tests used:
# [1] = Cytotoxicity against human H460 cells after 72 hrs by MTT assay; details: NCI-H460, 72 h
# [2] = Cytotoxicity against human MKN45 cells after 72 hrs by MTT assay; details: MKN-45, 72 h
# [3] = target: Hepatocyte growth factor receptor (Homo sapiens, UniProt P08581); test: Inhibition of c-Met (unknown origin) using poly (Glu, Tyr) 4:1 after 30 mins by HTRF assay
# HT-29 = test: Cytotoxicity against human HT-29 cells after 72 hrs by MTT assay; details: HT-29, 72 h
# A549 = test: Cytotoxicity against human A549 cells after 72 hrs by MTT assay; assay type: functional, cell-based; details: A549, 72 h
# Summary of the method: (§1)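 Cells were grown in MEM with 10% FBS and seeded at about 4×10^3 cells per well, then held 24 h at 37 °C in 5% CO2. Compounds were added and the cells cultured 72 h. MTT was added to 5 µg/mL final for 4 h at 37 °C, and the formazan was dissolved in DMSO. IC50 is the mean of three determinations.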
# [4] = Cytotoxicity against human U87MG cells after 72 hrs by MTT assay; assay type: functional, cell-based, U-87MG ATCC; details: U-87 MG; summary of the method: as §1
Structure (SMILES),IC50 [1] [nM],IC50 [2] [nM],IC50 [3] [nM],IC50 (HT-29) [nM],IC50 (A549) [nM],IC50 [4] [nM]
COc1cc2c(Oc3ccc(N/C=C4\C(=O)NC(=O)N(c5ccccc5)C4=O)cc3F)ccnc2cc1OCCCN1CCCC1,290,210,3.36,200,–,–
COc1cc2c(Oc3ccc(N/C=C4\C(=O)NC(=O)N(c5c(C)cccc5C)C4=O)cc3F)ccnc2cc1OCCCN1CCCC1,160,900,2.35,120,230,1240
COc1cc2c(Oc3ccc(N/C=C4\C(=O)NC(=O)N(c5ccccc5C(F)(F)F)C4=O)cc3F)ccnc2cc1OCCCN1CCOCC1,2300,18400,21.2,3700,–,–
COc1cc2c(Oc3ccc(N/C=C4\C(=O)NC(=O)N(c5c(C)cccc5C)C4=O)cc3F)ccnc2cc1OCCCN1CCN(C)CC1,170,450,3.26,260,–,–
COc1cc2c(Oc3ccc(N/C=C4\C(=O)NC(=O)N(c5ccccc5)C4=O)cc3F)ccnc2cc1OCCCN1CCCCC1,220,280,4.31,160,510,1300
COc1cc2c(Oc3ccc(N/C=C4\C(=O)NC(=O)N(c5ccccc5)C4=O)cc3F)ccnc2cc1OCCCN1CCN(C)CC1,290,520,3.29,190,–,–
COc1cc2c(Oc3ccc(N/C=C4\C(=O)NC(=O)N(c5ccc(F)cc5)C4=O)cc3F)ccnc2cc1OCCCN1CCC(C)CC1,110,120,3.09,220,350,3200
COc1cc2c(Oc3ccc(N/C=C4\C(=O)NC(=O)N(c5ccccc5C(F)(F)F)C4=O)cc3F)ccnc2cc1OCCCN1CCC(C)CC1,380,310,18.3,600,–,–
COc1cc2c(Oc3ccc(N/C=C4\C(=O)NC(=O)N(c5c(C)cccc5C)C4=O)cc3F)ccnc2cc1OCCCN1CCC(C)CC1,150,130,2.83,120,–,–
COc1cc(N2C(=O)NC(=O)/C(=C\Nc3ccc(Oc4ccnc5cc(OCCCN6CCN(C)CC6)c(OC)cc45)c(F)c3)C2=O)c(OC)cc1Cl,1800,480,24.7,7700,–,–
COc1cc(N2C(=O)NC(=O)/C(=C\Nc3ccc(Oc4ccnc5cc(OCCCN6CCCC6)c(OC)cc45)c(F)c3)C2=O)c(OC)cc1Cl,710,350,16.8,9400,380,2800
COc1cc2c(Oc3ccc(N/C=C4\C(=O)NC(=O)N(c5ccc(C)cc5)C4=O)cc3F)ccnc2cc1OCCCN1CCCCC1,100,190,2.58,120,380,1500
COc1cc2c(Oc3ccc(N/C=C4\C(=O)NC(=O)N(c5ccc(F)cc5F)C4=O)cc3F)ccnc2cc1OCCCN1CCCCC1,1100,3900,9.27,420,–,–
COc1cc2c(Oc3ccc(N/C=C4\C(=O)NC(=O)N(c5ccc(F)c(Cl)c5)C4=O)cc3F)ccnc2cc1OCCCN1CCCC1,54,72,2.38,190,190,680
COc1cc2c(Oc3ccc(N/C=C4\C(=O)NC(=O)N(c5ccc(F)cc5)C4=O)cc3F)ccnc2cc1OCCCN1CCN(C)CC1,120,120,3.15,310,510,–
COc1cc2c(Oc3ccc(N/C=C4\C(=O)NC(=O)N(c5ccc(F)cc5F)C4=O)cc3F)ccnc2cc1OCCCN1CCOCC1,850,780,12.4,560,–,–

Structure (SMILES),IC50 [1] [nM],IC50 [2] [nM],IC50 [3] [nM],IC50 (HT-29) [nM],IC50 (A549) [nM],IC50 [4] [nM]
COc1cc2c(Oc3ccc(N/C=C4\C(=O)NC(=O)N(c5ccccc5)C4=O)cc3F)ccnc2cc1OCCCN1CCOCC1,260,310,4.57,350,930,4800
COc1cc2c(Oc3ccc(N/C=C4\C(=O)NC(=O)N(c5ccc(C)cc5)C4=O)cc3F)ccnc2cc1OCCCN1CCN(C)CC1,70,160,2.68,490,430,3200
COc1cc2c(Oc3ccc(N/C=C4\C(=O)NC(=O)N(c5ccc(F)cc5F)C4=O)cc3F)ccnc2cc1OCCCN1CCN(C)CC1,1170,510,8.35,1500,380,1600
COc1cc2c(Oc3ccc(N/C=C4\C(=O)NC(=O)N(c5c(C)cccc5C)C4=O)cc3F)ccnc2cc1OCCCN1CCOCC1,85,5500,3.03,140,2200,7100
COc1cc2c(Oc3ccc(N/C=C4\C(=O)NC(=O)N(c5ccccc5C(F)(F)F)C4=O)cc3F)ccnc2cc1OCCCN1CCCCC1,930,100,18.5,1300,–,–
COc1cc2c(Oc3ccc(N/C=C4\C(=O)NC(=O)N(c5ccc(F)cc5)C4=O)cc3F)ccnc2cc1OCCCN1CCCCC1,160,480,3.64,140,–,–
COc1cc(N2C(=O)NC(=O)/C(=C\Nc3ccc(Oc4ccnc5cc(OCCCN6CCCCC6)c(OC)cc45)c(F)c3)C2=O)c(OC)cc1Cl,1200,1970,27.9,2600,–,–
COc1cc2c(Oc3ccc(N/C=C4\C(=O)NC(=O)N(c5ccc(F)cc5)C4=O)cc3F)ccnc2cc1OCCCN1CCOCC1,120,740,3.58,240,–,–
COc1cc2c(Oc3ccc(N/C=C4\C(=O)NC(=O)N(c5ccc(F)cc5F)C4=O)cc3F)ccnc2cc1OCCCN1CCC(C)CC1,260,460,16,5100,–,–
COc1cc2c(Oc3ccc(N/C=C4\C(=O)NC(=O)N(c5ccc(F)cc5F)C4=O)cc3F)ccnc2cc1OCCCN1CCCC1,240,2800,12.4,710,–,–
COc1cc2c(Oc3ccc(N/C=C4\C(=O)NC(=O)N(c5ccc(F)c(Cl)c5)C4=O)cc3F)ccnc2cc1OCCCN1CCC(C)CC1,87,65,4.82,150,–,–
COc1cc(N2C(=O)NC(=O)/C(=C\Nc3ccc(Oc4ccnc5cc(OCCCN6CCOCC6)c(OC)cc45)c(F)c3)C2=O)c(OC)cc1Cl,540,2400,32.8,1300,–,–
COc1cc2c(Oc3ccc(N/C=C4\C(=O)NC(=O)N(c5ccccc5C(F)(F)F)C4=O)cc3F)ccnc2cc1OCCCN1CCN(C)CC1,4200,3500,8.14,7300,–,–
COc1cc2c(Oc3ccc(N/C=C4\C(=O)NC(=O)N(c5ccc(F)cc5)C4=O)cc3F)ccnc2cc1OCCCN1CCCC1,620,1200,2.68,490,–,–
COc1cc2c(Oc3ccc(N/C=C4\C(=O)NC(=O)N(c5ccccc5C(F)(F)F)C4=O)cc3F)ccnc2cc1OCCCN1CCCC1,360,1400,7.51,370,–,–
